Screens from PubChem BioAssay.
ADAM10 inh – ADAM10 inhibition, QFRET primary screen. O14672. recombinant ADAM10, EDANS/DABCYL FRET peptide cleavage, 3 h. inhibition, % at 7 µM. actives 0.62% (n = 370,000). AID 720582;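 active = inhibition above a per-campaign cutoff equal to the mean of compounds falling between control-based bounds plus 3 SD, cut at about 20% in these data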;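 also: 0% = DMSO wells while the 100% control is not disclosed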
Target sequence (O14672 214-748 limits assumed): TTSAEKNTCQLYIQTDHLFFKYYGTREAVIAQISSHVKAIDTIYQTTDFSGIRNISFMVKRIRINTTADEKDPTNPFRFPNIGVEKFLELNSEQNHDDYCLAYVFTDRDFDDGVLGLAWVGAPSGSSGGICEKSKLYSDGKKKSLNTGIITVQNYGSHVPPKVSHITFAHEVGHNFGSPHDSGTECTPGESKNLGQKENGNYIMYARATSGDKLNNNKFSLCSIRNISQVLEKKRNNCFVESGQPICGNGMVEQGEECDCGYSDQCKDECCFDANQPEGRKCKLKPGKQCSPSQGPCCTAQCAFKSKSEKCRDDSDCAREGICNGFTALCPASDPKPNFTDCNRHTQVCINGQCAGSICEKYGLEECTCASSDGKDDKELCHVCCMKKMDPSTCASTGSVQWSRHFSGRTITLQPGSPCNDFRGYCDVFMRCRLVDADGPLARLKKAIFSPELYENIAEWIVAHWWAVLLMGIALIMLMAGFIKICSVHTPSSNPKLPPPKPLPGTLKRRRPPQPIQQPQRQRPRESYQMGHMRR
MPTP block – blocks calcium-induced mitochondrial swelling. isolated mouse mitochondria, Ca2+ swelling absorbance, 30 min. actives 1.4% (n = 360,000). inhibition, % at 10 µM;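 active = inhibition of 50% or more, scaled per plate between neutral and stimulator controls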;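 also: 0% = DMSO wells given calcium and 100% = 1 mM EGTA wells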
ADAM17 inh – ADAM17 inhibition, QFRET primary screen. P78536. recombinant ADAM17, EDANS/DABCYL FRET peptide cleavage. inhibition, % at 6.95 µM. actives 0.83% (n = 370,000). AID 720648;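 active = inhibition above the mean of compounds lying between control limits plus 3 SD, set per campaign, cut at about 8.5% in these data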;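 also: 0% = DMSO-only wells as the low control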
SKN-1 block – inhibitors of C. elegans SKN-1. inhibition, % at 21.8 µM. AID 624304. C. elegans VP596 Pgst-4::GFP/RFP ratio, acrylamide-induced, 24 h. actives 0.49% (n = 360,000);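 active = interference check ratio from 0.5 to 1.5 plus GFP to RFP signal ratio inhibition reaching or exceeding a fixed threshold, cut at about 30% in these data, passing the limit was not always enough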
GRIN3A LBD mod – modulators (binders) of human NR3A ligand-binding domain; actives 2.5% (n = 340,000); NR3A LBD differential scanning fluorimetry, Tm shift; 0% = protein alone, 100% = glycine-bound protein; Tm shift relative to glycine control, % at 25 µM;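 active = melting temperature shift of at least 10% of the positive control shift, at one fixed dose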
MT1-MMP act inh – blocks activation of human MT1-MMP; P50281; HT1080 RFP-PRO-GFP cells, GFP/RFP ratio fluorescence, overnight; percent of plate control window, DMSO zero; GFP/RFP ratio change, % at 20 µM; actives 0.061% (n = 360,000);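 active = GFP/RFP ratio change of at least 30% with cell ATP level not reduced by more than half and red fluorescence within 50% of control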
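Test system: HT1080 cells expressing an RFP-PRO-GFP fluorescent reporter construct / Compound dosing: single-point 20 µM compound, 1% DMSO / Schedule: cells overnight before dosing, compound overnight, 37 °C, 5% CO2 / Evaluation: GFP/RFP fluorescence ratio / Control set: DMSO and RFP-L50D-GFP cell wells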
ADAM10 confirm – confirmation of inhibitors of human ADAM10; shares compounds with ADAM10 inh; ADAM10 QFRET peptide cleavage, EDANS fluorescence; inhibition, % at 6.95 µM; actives 1% (n = 2,100);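 active = inhibition above about 20% chosen separately for each screening run, limit read from the data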;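 also: 0% = DMSO wells and 100% = marimastat wells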
ADAM17 counter – ADAM17 inhibition, counter-screen for ADAM10 exosite hits; ADAM17 QFRET peptide cleavage, EDANS fluorescence; actives 0.5% (n = 2,100); inhibition, % at 6.95 µM; shares compounds with ADAM10 inh; AID 743214;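 active = mean triplicate inhibition above the solvent-only control wells' mean plus 3 SD, cut at about 12% in these data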;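 also: 0% = DMSO wells and 100% = marimastat wells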
ADAM10 ctr – counter-screen for ADAM17 exosite inhibitors: inhibitors of human ADAM10 | actives 47% (n = 2,900) | shares compounds with ADAM17 inh | recombinant ADAM10, EDANS/DABCYL FRET peptide cleavage, 3 h | inhibition, % at 6.95 µM;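 active = mean inhibition over the triplicate runs exceeds the activity threshold set in the earlier primary screen, cut at about 20% in these data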;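 also: 0% = DMSO wells and 100% = marimastat wells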
ADAM17 confirm – confirmation of inhibitors of human ADAM17. recombinant ADAM17, EDANS/DABCYL QFRET peptide cleavage. inhibition, % at 6.95 µM. AID 743257. actives 65% (n = 2,900). shares compounds with ADAM17 inh;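 active = mean inhibition across replicates above the hit cutoff set in the primary screen, cut at about 8.5% in these data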;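 also: 0% = DMSO wells and 100% = marimastat wells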
Starred values were filed as active, the others as inactive. A selection: hits, their analogues and other compounds. The true share with any hit is near 4.7%.

CCOc1ccc(Cl)cc1-c1cc(C(=O)NCc2cc(C(F)(F)F)cc(C(F)(F)F)c2)[nH]n1 was read as ADAM10 inh -9, MPTP block 19, ADAM17 inh -3, SKN-1 block -23 and MT1-MMP act inh 2.
For O=C1CC(=C(c2ccccc2)c2ccccc2)C(=O)N1CCCCN1CCN(c2cccc(Cl)c2)CC1 the results were ADAM10 inh 32*, MPTP block 12, ADAM17 inh 12*, SKN-1 block -5, GRIN3A LBD mod -4, MT1-MMP act inh -1, ADAM10 confirm 5, ADAM17 counter 1, ADAM10 ctr 4 and ADAM17 confirm 8.
For CC(C)(C)c1csc(Sc2ccc([N+](=O)[O-])cn2)n1 the results were ADAM10 inh 3, MPTP block 2, ADAM17 inh 2, SKN-1 block 14, GRIN3A LBD mod 3 and MT1-MMP act inh 2.
Cc1ccc2nc(NC(=O)CCNS(=O)(=O)c3cccs3)sc2c1 was read as ADAM10 inh 8, MPTP block 6, ADAM17 inh 1, SKN-1 block 7, GRIN3A LBD mod -6 and MT1-MMP act inh -1.
CC(=O)Nc1ccc(S(=O)(=O)N2CCN3CCCC3C2)cc1 (configuration not stated) was read as ADAM10 inh 4, MPTP block 1, ADAM17 inh -1, SKN-1 block 15, GRIN3A LBD mod -1 and MT1-MMP act inh 2.
For COc1ccc(NC(=S)NC(=O)/C=C/c2cccs2)cc1 the results were ADAM10 inh 4, MPTP block 4, ADAM17 inh 0, SKN-1 block 16, GRIN3A LBD mod -2 and MT1-MMP act inh 1.
For O=C(CSc1nnc(COc2ccccc2)n1-c1ccc(Cl)cc1)Nc1ccccc1-c1ccccc1 the results were ADAM10 inh 28*, ADAM17 inh 13*, ADAM10 confirm 6, ADAM17 counter 2, ADAM10 ctr 19 and ADAM17 confirm 14*.
`COC(=O)c1c(NC(=O)c2ccco2)sc2c1CC(C)(C)NC2(C)C` gave ADAM10 inh -12, MPTP block -1, ADAM17 inh -2, SKN-1 block 16, GRIN3A LBD mod -1 and MT1-MMP act inh 1.
For CCO[C@@H]1OC(C(=O)N2CCN(Cc3ccc4c(c3)OCO4)CC2)=C[C@H](c2ccc3c(c2)OCO3)[C@H]1CCCO the results were ADAM10 inh 8, ADAM17 inh 3 and GRIN3A LBD mod 0.
For O=S(=O)(c1c(F)cccc1F)N(CCc1ccc(F)cc1)C[C@@H](O)COCc1ccccc1 the results were ADAM10 inh 27*, MPTP block 0, ADAM17 inh 15*, SKN-1 block -1, GRIN3A LBD mod -13, MT1-MMP act inh 0, ADAM10 confirm 7, ADAM17 counter 1, ADAM10 ctr 39* and ADAM17 confirm 19*.
